High-throughput results deposited in PubChem by The Scripps Research Institute Molecular Screening Center.
M5 antag: human M5 muscarinic receptor antagonists, primary screen, CHO cells, Fluo-8 calcium fluorescence. Muscarinic acetylcholine receptor M5 (Homo sapiens), P08912. CHO-hM5 cells, ACh EC80. inhibition, % at 3 µM. actives 0.59% (n = 360,000);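 active means inhibition above a per-plate cutoff, the mean of that plate's test compounds plus 3 SD, cut at about 27% in these data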;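 further: 0% = acetylcholine EC80 with DMSO and 100% = DMSO without agonist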
Target sequence (P08912 whole entry, looked up): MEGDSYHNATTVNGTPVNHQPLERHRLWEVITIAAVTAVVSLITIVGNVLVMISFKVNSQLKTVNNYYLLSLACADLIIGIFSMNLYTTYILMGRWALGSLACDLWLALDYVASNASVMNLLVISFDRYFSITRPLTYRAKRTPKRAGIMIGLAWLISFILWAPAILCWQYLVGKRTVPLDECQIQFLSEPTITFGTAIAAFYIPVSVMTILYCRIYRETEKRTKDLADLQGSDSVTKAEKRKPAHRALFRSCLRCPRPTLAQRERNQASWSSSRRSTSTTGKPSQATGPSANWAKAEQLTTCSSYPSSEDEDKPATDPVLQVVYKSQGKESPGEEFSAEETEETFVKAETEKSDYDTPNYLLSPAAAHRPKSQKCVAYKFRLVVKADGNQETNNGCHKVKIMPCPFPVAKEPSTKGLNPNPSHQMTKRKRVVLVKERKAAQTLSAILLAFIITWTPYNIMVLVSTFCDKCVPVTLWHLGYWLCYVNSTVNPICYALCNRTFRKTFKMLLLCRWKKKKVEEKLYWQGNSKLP
M5 ag: human M5 muscarinic receptor agonists, primary screen, CHO-K1 cells, Fluo-8 calcium fluorescence. Muscarinic acetylcholine receptor M5 (Homo sapiens), P08912. CHO-K1 hM5 cells; 0% DMSO wells, 100% maximal acetylcholine response. activation, % at 3 µM. actives 0.19% (n = 360,000);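 active means activation above the run's mean over test compounds plus 3 SD, cut at about 23% in these data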;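 further: signal is peak over basal fluorescence ratio across the kinetic read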
M4 ag: human M4 muscarinic receptor agonists, primary screen, CHO-K1 cells, Fluo-8 calcium fluorescence; actives 0.14% (n = 360,000); Muscarinic acetylcholine receptor M4 (Homo sapiens), P08173; CHO-K1 hM4/Gqi5; vehicle 0%, full acetylcholine response 100%; activation, % at 3 µM;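 active means activation above the run mean over all test wells plus 3 SD, cut at about 32% in these data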;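 further: peak over basal fluorescence ratio per well then scaled between controls; 0% = DMSO wells and 100% = acetylcholine at EC100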
CHRM4 PAM: human M4 muscarinic receptor positive allosteric modulators, primary screen, CHO-K1 cells, Fluo-8 calcium fluorescence; CHO-K1 hM4/Gqi5, ACh EC20; 0% = ACh EC20, 100% = maximal ACh; activation, % at 3 µM; actives 0.4% (n = 360,000); AID 624126, 2012;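 active means activation above its plate's cutoff, the mean activation of sample wells plus 3 SD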
M5 PAM: human M5 muscarinic receptor positive allosteric modulators, primary screen, CHO-K1 cells, Fluo-8 calcium fluorescence. AID 624038, 2012. CHO-K1 hM5, ACh EC20 PAM; 0% = ACh EC20, 100% = ACh EC100. actives 0.3% (n = 360,000). activation, % at 3 µM;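 active means activation above the run cutoff, the mean activation of all test compounds plus 3 SD, cut at about 18% in these data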
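System: CHO-K1 cell line with stable human muscarinic M5 receptor expression | Also added: EC20 acetylcholine as agonist stimulus | Compound: One concentration, 3 µM final (nominal) | Timing: Fluo-8 loading 80 min at 37 °C plus 30 min room temperature | Measured by: Fluo-8 calcium dye fluorescence, kinetic read | Read-out basis: % activation, ACh-normalized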
CHRM4 antagonist: human M4 muscarinic receptor antagonists, primary screen, CHO cells, Fluo-8 calcium fluorescence | CHO-hM4 cells, ACh EC80 | inhibition, % at 3 µM | actives 0.73% (n = 360,000) | AID 624125, 2012;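 active means inhibition above its plate's cutoff, the mean inhibition of sample wells plus 3 SD, cut at about 27% in these data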;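 further: 0% = acetylcholine EC80 with DMSO and 100% = DMSO without agonist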
The depositor's hits bear a star. Rows were chosen to be rich in hits. Some 1.9% of all compounds tested hit in one or more screens of this group.

SMILES	M5 antag	M5 ag	M4 ag	CHRM4 PAM	M5 PAM	CHRM4 antagonist
CC1Nc2ncnc(N3CCOCC3)c2N(Cc2ccc(Cl)cc2)C1=O (stereo unspecified)	-3	6	3	14	3	5
c1ccc(-n2cnc3ccccc32)nc1	14	-3	0	0	-3	-5
COC(=O)c1ccc(/C(O)=C(\C#N)c2nc3ccccc3s2)cc1	0	9	9	-3	0	0
C/C(N)=C(/C#N)C(=O)COC(=O)c1ccc(C)c(S(=O)(=O)N2CCCCC2)c1	6	8	5	6	33*	-4
CC(=O)N1c2ccc(S(=O)(=O)N3CCC(C(=O)Nc4cc(C)ccn4)CC3)cc2CC1C (stereo unspecified)	13	0	7	-3	-4	5
O=C(Cc1ccc(Cl)cc1)Nc1ccc(Cl)cn1	-8	0	-1	-2	21*	-3
CC1CCN(CC[C@H]2CCCN2S(=O)(=O)c2cccc(O)c2)CC1	1	-1	1	-16	-9	51*
CCn1c(=O)c(=O)[nH]c2cc(C(=O)Nc3ccc(S(=O)(=O)N4CCCC4)cc3)ccc21	-1	3	0	31*	-4	10
CCOC(=O)CCc1c(C)n(CC)c2cc(-c3ccccc3OC)nn2c1=O	0	-9	-1	19*	13	-9
Cc1ccccc1CN(C)CC(=O)NC(C)CCc1ccccc1 (stereo unspecified)	12	-7	0	4	3	-8
Cc1cc(-n2cccn2)ccc1CN1CCN(CC(C)C)C(CCO)C1 (stereo unspecified)	-5	-18	0	-41	-4	55*
O=C(COC(=O)CNC(=O)c1ccc(Br)o1)Nc1ccc2c(c1)OCCO2	0	4	2	-5	0	16
Cn1ncc([N+](=O)[O-])c1C(=O)N/N=C/c1ccc(F)cc1	-8	1	1	31*	3	7
Cn1nc(C#N)c(=O)[nH]c1=O	-157	24*	0	-1	63*	2
CCS(=O)(=O)c1ncc(Cl)c(C(=O)Nc2ccc(S(=O)(=O)N3CCC(C)CC3)cc2)n1	27	-7	13	-11	-10	47*
Cc1cc(C)c2c(N)c(C(=O)c3ccc(Cl)cc3)sc2n1	6	0	11	28*	-6	-2
CN1C(=O)C(O)(CC(=O)c2ccncc2)c2ccccc21 (stereo unspecified)	-6	-1	2	19*	17	-9
COc1ccc(CC(=O)NC(=S)Nc2cccc(CO)c2)cc1	-7	31*	15	2	4	1
CCOc1ccc2cc(S(=O)(=O)N3CCCCC3)ccc2c1	4	-4	1	0	-1	12
Cc1ccc(Cn2c(SCCN3CCCCC3)nc3c2c(=O)n(C)c(=O)n3C)cc1	-4	-7	0	-1	0	-2
Cc1ccc2c(C)c(C(=O)Nc3ccc(S(N)(=O)=O)cc3)oc2c1C	0	2	1	4	27*	0
COc1ccc(C2NC(=O)NC(C)=C2C(=O)OC2CCC(C)CC2)cc1 (stereo unspecified)	6	-10	-1	-5	2	3
c1ccc(Cn2c(-c3ccccc3)c[n+]3c2SCCC3)cc1	96*	-18	0	-16	-28	97*
Cc1cc(N/N=C/c2ccccc2O)nc(-c2ccccc2O)n1	7	-2	5	-2	-6	-6
O=C(c1ccccc1)c1ccccc1N1C(=O)C=CC1=O	6	4	9	-41	3	72*
SMILES	M5 antag	M5 ag	M4 ag	CHRM4 PAM	M5 PAM	CHRM4 antagonist
COc1ccc(CCN2C(=O)C(Oc3ccccc3C)C2c2ccc3c(c2)OCO3)cc1 (stereo unspecified)	13	1	5	-11	3	-1
Clc1ccc(OCc2cn3ccccc3n2)c2ncccc12	35*	-5	1	-1	-12	-5
CC1(C)Cc2ccccc2C(c2cc3ccccc3oc2=O)=N1	-3	2	1	-2	16	0
COc1cccc(CNC(=O)CCCn2ncn3c(cc4occc43)c2=O)c1	12	-1	1	-2	-9	0
COc1cc(/C=C2\SC(=S)N(NC(=O)c3ccc(O)c(OC)c3)C2=O)ccc1O	24	25*	35*	-21	-17	23
Cn1c(Cc2ccccc2)nnc1SCc1nc2ccccc2c(=O)[nH]1	-9	0	2	5	7	-9
CCOc1ccc(NC(=O)N2CCC(c3nc4ccccc4[nH]3)CC2)cc1	-8	-6	2	4	-6	-13
CCOC(=O)c1c(-c2ccc(C)o2)csc1NC(=O)CSc1nnc(C)s1	0	4	16	-12	-7	12
Cc1ccccc1OCCC(=O)OCC(=O)c1c(N)n(CC(C)C)c(=O)n(C)c1=O	34*	5	23	-15	-14	17
C=C1C(=O)C23C(O)C1CCC2C12CCCC(C)(COC(C)=O)C1C(O)C3(O)OC2 (stereo unspecified)	11	4	3	-7	-5	42*
CCOC(=O)C1CCN(C(=O)c2ccco2)CC1	4	0	1	18	0	-5
CCOc1ccc2[nH]c(=O)c(CN(Cc3ccc(C)cc3)C(=O)N3CCCC3)cc2c1	32*	-2	0	-8	-11	-5
CCN(CC)CCC/C(=N\O)C(O)(c1ccccc1)c1ccccc1	45*	-10	0	-25	-14	79*
C(=C\c1ccccc1)/CN1CCN(C(c2cccs2)c2nnnn2Cc2ccccc2)CC1 (stereo unspecified)	10	-7	8	-14	-20	-8
COc1ccc(NS(=O)(=O)c2ccc(C(=O)N3CCC(C)CC3)cc2)cc1	13	39*	27	-9	-21	-5
CCCCNc1c(-c2ccc(OC)c(SC(C)CC)c2)nc2cnccn12 (stereo unspecified)	21	-6	5	-3	-21	-1
O=C(Nc1cc(=O)[nH]c2ncnn12)c1ccco1	1	0	0	6	0	14
COc1ccccc1NC(=S)NCc1ccc2c(c1)OCO2	7	-5	0	-12	-1	23
COc1ccc(S(=O)(=O)N2CCC(C(=O)N[C@@H](C)C(=O)NC3CCCC3)CC2)cc1	19	2	1	2	32*	0
